The text below walks through data of ChEMBL document CHEMBL1147092, “Pharmacokinetic/pharmacodynamic factors influencing emergence of resistance to linezolid in an in vitro model” (Antimicrob Agents Chemother, 2007).

Data set [1] has as its system Staphylococcus aureus. The experiment in a line: Bactericidal activity against vancomycin-intermediate Staphylococcus aureus Mu50 assessed as reduction of CFU using in vitro PK/PD model with human dosage regimen 120 mg every 12 hrs after 24 hrs. Type of data set: functional. The gist of the method: (§1)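 Flow-through central chamber of BHI broth at 37°C, with pumped clearance set for a 5-h half-life (volume of distribution 290 ml). Exponential-phase inoculum was 10^6 CFU/ml, in duplicate, with growth controls. Samples taken 0–72 h were diluted in saline, plated on nutrient agar and incubated 37°C for 24 h; quantification limit 50 CFU/ml. Drug levels were checked by HPLC. Reduction is the log10 CFU/ml fall.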

Data set [2] relates to Staphylococcus aureus. The experiment in a line: Antibacterial activity against heteroresistant vancomycin-intermediate Staphylococcus aureus Mu3 using in vitro PK/PD model with 120 mg/24 hr continuous infusion simulated regimen after 72 hrs. Type of data set: functional. Conditions: Mu3, 72 h.
A short description of data set [3]: Half life for simulated intermittent-dosage regimen at 600 mg every 12 hrs using in vitro PK/PD model.
The nature of data set [4]: Half life for simulated intermittent-dosage regimen at 120 mg every 12 hrs using in vitro PK/PD model.
In data set [5] the test system is Staphylococcus aureus. Briefly: Area under population analysis profile for methicillin-resistant Staphylococcus aureus using in vitro PK/PD model relative to growth control with 120 mg/24 hrs continuous infusion regimen after 72 hrs. Type of data set: functional. The procedure, abridged: (§2)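 Bacteria recovered after 72 h of a 2.0-μg/ml continuous infusion in a flow-through BHI model (duplicates). 50 μl of a 0.5 McFarland suspension or dilutions were spiral-plated on BHI agar with linezolid 0–5 μg/ml and incubated 35°C for 48 h; counting limit 20 CFU/ml. Area under the log10 CFU/ml vs concentration curve (trapezoidal) is compared with the 72-h growth control.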

Data set [6] concerns Enterococcus faecium. The experiment in a line: Antibacterial activity against vancomycin-resistant Enterococcus faecium ATCC 700221 by microdilution method. Type of data set: functional. The gist of the method: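 Standard broth microdilution in cation-adjusted Mueller-Hinton broth, run in four replicates at baseline. Before testing, the strain was held at −80°C in tryptone soy broth with 20% glycerol and subcultured on horse blood agar for 24 h at 35°C.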
For orientation: In broth dilution the organism is exposed to a series of concentrations in liquid medium.

Data set [7] concerns Staphylococcus aureus. Briefly: Bactericidal activity against vancomycin-intermediate Staphylococcus aureus Mu50 assessed as reduction of CFU using in vitro PK/PD model with 120 mg/24 hr continuous infusion simulated regimen after 48 hrs. Type of data set: functional. The procedure, abridged:
(§3)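 Flow-through in vitro PK/PD model in BHI broth at 37°C, 5-h half-life (Vd 290 ml); exponential-phase inoculum 10^6 CFU/ml, duplicates with growth controls. […] Viable counts by saline dilution, plating on nutrient agar, 37°C 24 h; bactericidal = >3-log10 CFU/ml drop.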

For data set [8], the system named is Staphylococcus aureus. Briefly: Area under population analysis profile for vancomycin-intermediate Staphylococcus aureus Mu50 using in vitro PK/PD model relative to growth control with 120 mg/24 hrs continuous infusion regimen after 72 hrs. Type of data set: functional.
Data set [9] concerns Staphylococcus aureus. The experiment in a line: Area under population analysis profile for heteroresistant vancomycin-intermediate Staphylococcus aureus Mu3 using in vitro PK/PD model relative to growth control with 120 mg/24 hrs continuous infusion regimen after 72 hrs. Type of data set: functional. The procedure, abridged: as §2
Data set [10] deals with Enterococcus faecium. Briefly: Area under population analysis profile for vancomycin-resistant Enterococcus faecium ATCC 700221 using in vitro PK/PD model relative to growth control with 120 mg/24 hrs continuous infusion regimen after 72 hrs. Type of data set: functional. The procedure, abridged:
as §2

Data set [11] concerns Staphylococcus aureus. The experiment in a line: Antibacterial activity against methicillin-resistant Staphylococcus aureus ATCC 43300 using in vitro PK/PD model with 120 mg/24 hr continuous infusion simulated regimen after 72 hrs. Type of data set: functional. Particulars: ATCC 43300, 72 h.
Data set [12] has as its system Enterococcus faecium. The experiment in a line: Bactericidal activity against vancomycin-resistant Enterococcus faecium ATCC 700221 assessed as reduction of CFU using in vitro PK/PD model with 120 mg/24 hr continuous infusion simulated regimen after 48 hrs. Type of data set: functional. The procedure, abridged:
as §1

In data set [13] the test system is Staphylococcus aureus. Briefly: Bactericidal activity against heteroresistant vancomycin-intermediate Staphylococcus aureus Mu3 assessed as reduction of CFU using in vitro PK/PD model with human dosage regimen 600 mg every 12 hrs after 24 hrs. Type of data set: functional. The procedure, abridged:
as §1

Data set [14] relates to Staphylococcus aureus. Briefly: Bactericidal activity against vancomycin-intermediate Staphylococcus aureus Mu50 assessed as reduction of CFU using in vitro PK/PD model with human dosage regimen 600 mg every 12 hrs after 24 hrs. Type of data set: functional. The gist of the method:
as §3

Data set [15] deals with Staphylococcus aureus. Briefly: Bactericidal activity against methicillin-resistant Staphylococcus aureus ATCC 43300 assessed as reduction of CFU using in vitro PK/PD model with human dosage regimen 600 mg every 12 hrs after 24 hrs. Type of data set: functional. The gist of the method:
as §1

For data set [16], the system named is Enterococcus faecium. The experiment in a line: Bactericidal activity against vancomycin-resistant Enterococcus faecium ATCC 700221 assessed as reduction of CFU using in vitro PK/PD model with human dosage regimen 600 mg every 12 hrs at 24 hrs. Type of data set: functional. The gist of the method:
as §1

Each structure is given as a SMILES string. In brackets after ≈: the same amount, converted by molar mass.

Consider `CC(=O)NC[C@H]1CN(c2ccc(N3CCOCC3)c(F)c2)C(=O)O1` [LINEZOLID], for which the log10CFU/ml is over 3 in data set [1]; over 3 in [7]; over 3 in data set [12]; 3.1 in data set [13]; 3.3 in data set [14]; 3.9 in data set [15]. In addition, in data set [16], the log10CFU/ml is on record as 3.8. In addition, the MIC was at least 8 µg/mL in data set [2], 2 µg/mL (≈ 5.93 µM) in data set [6] and at least 8 µg/mL in data set [11]. The half-life at 12 h in data set [3] and in data set [4] was 5.32 h throughout. In addition, the AUPAP is 178% in data set [5], 90.2% in data set [8], 70.2% in [9] and 40% in data set [10].

The MIC is the smallest concentration in the dilution series that meets the test's criterion for growth inhibition. Higher therefore signals a need for much substance. By half-life is commonly meant how long it takes for the measured level to halve.
